Blank lines part the entries; values can stand above or below the molecule they belong to.
Experiments:
[1] = Lipophilicity, logD of compound at pH 7.4 by RP-HPLC analysis; type: physicochemical; settings: buffer
[2] = Stability of compound in DMSO assessed as decrease in purity incubated for 24 hrs; type: physicochemical
Summary of the method: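 Compound was held in DMSO solution and its stability judged after 24 h. Single determination, n = 1.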

[3] = Dissociation constant, pKa of compound by potentiometric fast UV-metric titration method; type: physicochemical
[4] = Metabolic stability in human Hepatocyte assessed as intrinsic clearance at 1 uM incubated for 90 mins by UPLC-MS/MS analysis; type: ADME, tissue-based; settings: hepatocytes
Summary of the method: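 Human hepatocytes were incubated with compound to capture phase 2 and other metabolism.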

[5] = Metabolic stability in human skin S9 cells assessed as half life at 0.5 uM incubated for 180 mins by UPLC-MS/MS analysis; type: ADME, subcellular, Zone of skin; settings: s9, 3 h
Summary of the method: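 Skin S9 fraction was incubated with compound in the presence of enzymatic cofactors. Stability was followed over 180 min, n = 1.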

logD [1]: > 4.3
SMILES: CCC/N=C1\S/C(=C\c2ccc(O)c(Cl)c2)C(=O)N1C(C)C

pKa [3]: 8.5
CLH [4]: 31 mL/min/g
logD [1]: 3.8
SMILES: CCC/N=C1\S/C(=C\c2ccc(O)c(C)c2)C(=O)N1c1ccccc1C

logD [1]: 1.9
SMILES: Cc1ccccc1N1C(=O)/C(=C/c2ccc(O)c(Cl)c2)S/C1=N\CCO

logD [1]: 0.6
SMILES: CCC/N=C1\S/C(=C\c2ccc(O)c(Cl)c2)C(=O)N1C1CCN(C)C(=O)C1 (racemic)

logD [1]: 3.3
SMILES: CCC/N=C1\S/C(=C\c2ccc(O)c(Cl)c2)C(=O)N1c1ccccc1OC

pKa [3]: 6.8
CLH [4]: 8.4 mL/min/g
logD [1]: 3.8
SMILES: CCC/N=C1\S/C(=C\c2ccc(O)c(Cl)c2)C(=O)N1c1ccccc1C

logD [1]: 2.7
SMILES: CCC/N=C1\S/C(=C\c2ccc(O)c(Cl)c2)C(=O)N1c1ccccc1O

logD [1]: 3.7
SMILES: CCC/N=C1\S/C(=C\c2ccc(O)c(Cl)c2)C(=O)N1C1CCOCC1

pKa [3]: 8.6
CLH [4]: 12 mL/min/g
logD [1]: 4.3
SMILES: CCC/N=C1\S/C(=C\c2ccc(O)c(C(C)C)c2)C(=O)N1c1ccccc1C

logD [1]: 3.4
SMILES: CCC/N=C1\S/C(=C\c2ccc(O)c(Cl)c2)C(=O)N1C1CC1

logD [1]: 2.6
SMILES: CCC/N=C1\S/C(=C\c2ccc(O)c(Cl)c2)C(=O)N1C1CCS(=O)(=O)CC1

The remaining lines, values behind:

SMILES: COCC/N=C1\S/C(=C\c2ccc(O)c(Cl)c2)C(=O)N1c1ccccc1C
logD [1]: 2.9

SMILES: CCC/N=C1\S/C(=C\c2ccc(OC(=O)COC)c(C)c2)C(=O)N1c1ccccc1C
Stabilty [2]: Unstable

SMILES: Cc1ccccc1N1C(=O)/C(=C/c2ccc(O)c(Cl)c2)S/C1=N\C1COC1
logD [1]: 2.6

SMILES: CCC/N=C1\S/C(=C\c2ccc(OC[C@H](O)CO)c(Cl)c2)C(=O)N1c1ccccc1C [PONESIMOD]
t1/2 [5]: > 180 min

SMILES: CCC/N=C1\S/C(=C\c2ccc(O)cn2)C(=O)N1c1ccccc1C
pKa [3]: 7.1
CLH [4]: 7.9 mL/min/g
logD [1]: 3

SMILES: Cc1ccccc1N1C(=O)/C(=C/c2ccc(O)c(Cl)c2)S/C1=N\CCCF
logD [1]: 3.4

SMILES: CCC/N=C1\S/C(=C\c2ccc(OC(C)=O)c(C(F)(F)F)c2)C(=O)N1c1ccccc1C
t1/2 [5]: 8.3 min

SMILES: CCC/N=C1\S/C(=C\c2ccc(O)cc2)C(=O)N1c1ccccc1C
pKa [3]: 8.3
CLH [4]: 1.7 mL/min/g
logD [1]: 3.5

SMILES: CCC/N=C1\S/C(=C\c2ccc(OC(=O)C(C)(C)C)c(C)c2)C(=O)N1c1ccccc1C
t1/2 [5]: > 180 min

SMILES: CCC/N=C1\S/C(=C\c2ccc(OC(=O)CCOC)c(C)c2)C(=O)N1c1ccccc1C
t1/2 [5]: 4.8 min

SMILES: CCC/N=C1\S/C(=C\c2ccc(OC(C)=O)c(Br)c2)C(=O)N1c1ccccc1C
t1/2 [5]: 8.8 min

SMILES: CCC/N=C1\S/C(=C\c2ccc(O)c(Br)c2)C(=O)N1c1ccccc1C
pKa [3]: 6.4
CLH [4]: 6 mL/min/g
logD [1]: 3.9

SMILES: CCC/N=C1\S/C(=C\c2ccc(OC(=O)C(C)C)c(C)c2)C(=O)N1c1ccccc1C
t1/2 [5]: 21 min

SMILES: CCC/N=C1\S/C(=C\c2ccc(OC(=O)CCO)c(C)c2)C(=O)N1c1ccccc1C
t1/2 [5]: 8.2 min

SMILES: CCC/N=C1\S/C(=C\c2ccc(O)c(C(F)(F)F)c2)C(=O)N1c1ccccc1C
pKa [3]: 6.6
CLH [4]: 4.2 mL/min/g
logD [1]: 3.8

SMILES: CCC/N=C1\S/C(=C\c2ccc(OC(C)=O)c(C)c2)C(=O)N1c1ccccc1C
t1/2 [5]: 7.3 min

SMILES: CCC/N=C1\S/C(=C\c2ccc(OC(=O)CN(C)C)c(C)c2)C(=O)N1c1ccccc1C
Stabilty [2]: Unstable
